Key:
Format in all cases: functional
Rattus norvegicus [1] = assay: Amount of non-HDL-cholesterol in obese Zucker rats at pre-treatment at a dose of 30 mg/kg/day
Outline: (§1)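 Female obese Zucker fatty rats [Crl:(Zuc)-faBR], 10–12 weeks old (400–500 g), on chow. Compound in 20% EtOH/80% PEG-200 (v/v) given by daily oral gavage. After a 6-h fast, serum was taken before dosing and at 7 days (orbital plexus), and at 14 days (cardiac puncture). Lipoprotein cholesterol came from Superose 6HR gel-filtration profiles × serum total cholesterol. Mean ± SEM.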

Rattus norvegicus [2] = assay: Amount of insulin in obese Zucker rats after 2 weeks of treatment at a dose of 10 mg/kg/day
Outline: (§2)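 Female obese Zucker rats [Crl:(Zuc)-faBR], 400–500 g, given daily oral gavage in 20% EtOH/80% PEG-200 for up to 14 days. After a 6-h fast, serum was collected pretreatment and at day 7 (orbital bleed) and day 14 (cardiac puncture) and stored at -80 °C. Insulin was measured by ELISA. Values are mean ± SEM.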

Rattus norvegicus [3] = assay: Amount of insulin in obese Zucker rats after 2 weeks of treatment at a dose of 100 mg/kg/day; outline: as §2
Rattus norvegicus [4] = assay: Amount of non-HDL-cholesterol in obese Zucker rats at pre-treatment at a dose of 0 mg/kg/day; outline: as §1
Rattus norvegicus [5] = assay: Amount of glucose in obese Zucker rats at pre-treatment at a dose of 3 mg/kg/day
Outline: (§3)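 Female Zucker fatty rats [Crl:(Zuc)-faBR], 10–12 weeks old (400–500 g), gavaged daily with vehicle (20% EtOH/80% PEG-200, 0.25% of body weight) or compound. After a 6-h fast, blood glucose was read by glucometer from tail-prick blood of unanesthetized rats before dosing and after 1 and 2 weeks. Values are mean ± SEM.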

Rattus norvegicus [6] = assay: Amount of insulin in obese Zucker rats at pre-treatment at a dose of 0 mg/kg/day; outline: as §2
Rattus norvegicus [7] = assay: Amount of glucose in obese Zucker rats at pre-treatment at a dose of 10 mg/kg/day; outline: as §3
Rattus norvegicus [8] = assay: Amount of insulin in obese Zucker rats at pre-treatment at a dose of 100 mg/kg/day; outline: as §2
Rattus norvegicus [9] = assay: Amount of triglycerides in obese Zucker rats at pre-treatment at a dose of 3 mg/kg/day
Outline: (§4)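 Female Zucker fatty rats [Crl:(Zuc)-faBR], 10–12 weeks old (400–500 g), dosed once daily by oral gavage in 20% EtOH/80% PEG-200 for up to 14 days. After a 6-h fast, serum was taken pre-dose, at day 7 (orbital venous plexus, O2/CO2 anaesthesia) and at day 14 (cardiac puncture), stored at −80 °C, and assayed on a Hitachi 912 automatic analyzer. Mean ± SEM.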

Rattus norvegicus [10] = assay: Amount of triglycerides in obese Zucker rats after 1 week of treatment at a dose of 0 mg/kg/day; outline: as §4
Rattus norvegicus [11] = assay: Amount of triglycerides in obese Zucker rats after 1 week of treatment at a dose of 3 mg/kg/day; outline: as §4
Rattus norvegicus [12] = assay: Amount of triglycerides in obese Zucker rats after 2 weeks of treatment at a dose of 100 mg/kg/day; outline: as §4
Rattus norvegicus [13] = assay: Amount of HDL-cholesterol in obese Zucker rats after 2 weeks of treatment at a dose of 10 mg/kg/day
Outline: (§5)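 Female Zucker fatty rats [Crl:(Zuc)-faBR], 10–12 weeks old (400–500 g), dosed once daily by oral gavage in 20% EtOH/80% PEG-200 (dose volume 0.25% of body weight). Rats were fasted 6 h and bled before dosing and at day 7 (orbital plexus), and at day 14 (cardiac puncture). Serum cholesterol fractions came from Superose 6 gel-filtration lipoprotein profiles (% peak area × serum total cholesterol). Values are mean ± SEM.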

Rattus norvegicus [14] = assay: Amount of non-HDL-cholesterol in obese Zucker rats after 1 week of treatment at a dose of 3 mg/kg/day; outline: as §5
Rattus norvegicus [15] = assay: Amount of HDL-cholesterol in obese Zucker rats after 2 weeks of treatment at a dose of 100 mg/kg/day; outline: as §5
Rattus norvegicus [16] = assay: Amount of non-HDL-cholesterol in obese Zucker rats after 1 week of treatment at a dose of 30 mg/kg/day; outline: as §5
Rattus norvegicus [17] = assay: Amount of non-HDL-cholesterol in obese Zucker rats after 2 weeks of treatment at a dose of 30 mg/kg/day; outline: as §1
Rattus norvegicus [18] = assay: Percent decrease in triglycerides in obese Zucker rats after 1 week of treatment at a dose of 30 mg/kg/day; parameters: scale not given: the % may be the effect or the level left
Outline: (§6)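 Female Zucker fatty rats [Crl:(Zuc)-faBR], 10–12 weeks, 400–500 g, acclimated 7 days on chow. Compound or vehicle (20% EtOH/80% PEG-200) given by daily oral gavage for 2 weeks, 0–100 mg/kg/day. After a 6 h fast, blood was taken before dosing, at 1 wk and at 2 wk. Serum lipids, NEFA and insulin (ELISA) were measured; glucose by glucometer. HDL/non-HDL-C came from Superose 6 gel-filtration profiles. Values are % change from pretreatment, mean ± SEM.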

Rattus norvegicus [19] = assay: Percent increase in HDL-cholesterol in obese Zucker rats after 1 week of treatment at a dose of 100 mg/kg/day; outline: as §6
Rattus norvegicus [20] = assay: Amount of nonesterified fatty acids in obese Zucker rats after 2 weeks of treatment at a dose of 0 mg/kg/day; outline: as §4
Rattus norvegicus [21] = assay: Amount of nonesterified fatty acids in obese Zucker rats after 2 weeks of treatment at a dose of 3 mg/kg/day; outline: as §4
Rattus norvegicus [22] = assay: Percent increase in HDL-cholesterol in obese Zucker rats after 1 week of treatment at a dose of 30 mg/kg/day; outline: as §6
Rattus norvegicus [23] = assay: Amount of nonesterified fatty acids in obese Zucker rats after 1 week of treatment at a dose of 100 mg/kg/day; outline: as §4
Rattus norvegicus [24] = assay: Amount of nonesterified fatty acids in obese Zucker rats after 2 weeks of treatment at a dose of 10 mg/kg/day; outline: as §4
Rattus norvegicus [25] = assay: Amount of HDL-cholesterol in obese Zucker rats after 1 week of treatment at a dose of 0 mg/kg/day; outline: as §5
Rattus norvegicus [26] = assay: Amount of HDL-cholesterol in obese Zucker rats after 1 week of treatment at a dose of 3 mg/kg/day; outline: as §5
Rattus norvegicus [27] = assay: Amount of triglycerides in obese Zucker rats after 1 week of treatment at a dose of 100 mg/kg/day; outline: as §4
Rattus norvegicus [28] = assay: Amount of triglycerides in obese Zucker rats after 2 weeks of treatment at a dose of 10 mg/kg/day; outline: as §4
Rattus norvegicus [29] = assay: Amount of HDL-cholesterol in obese Zucker rats at pre-treatment at a dose of 30 mg/kg/day; outline: as §5
Rattus norvegicus [30] = assay: Amount of glucose in obese Zucker rats after 1 week of treatment at a dose of 10 mg/kg/day; outline: as §3
Rattus norvegicus [31] = assay: Amount of glucose in obese Zucker rats after 2 weeks of treatment at a dose of 0 mg/kg/day; outline: as §3
Rattus norvegicus [32] = assay: Amount of glucose in obese Zucker rats after 2 weeks of treatment at a dose of 3 mg/kg/day; outline: as §3
Rattus norvegicus [33] = assay: Amount of insulin in obese Zucker rats after 1 week of treatment at a dose of 30 mg/kg/day; outline: as §2
Rattus norvegicus [34] = assay: Amount of glucose in obese Zucker rats at pre-treatment at a dose of 0 mg/kg/day; outline: as §3
Rattus norvegicus [35] = assay: Amount of glucose in obese Zucker rats at pre-treatment at a dose of 100 mg/kg/day; outline: as §3

Compound	Activity (Rattus norvegicus [1]) [mg/dL]	Activity (Rattus norvegicus [2]) [ng/mL]	Activity (Rattus norvegicus [3]) [ng/mL]	Activity (Rattus norvegicus [4]) [mg/dL]	Activity (Rattus norvegicus [5]) [mg/dL]	Activity (Rattus norvegicus [6]) [ng/mL]	Activity (Rattus norvegicus [7]) [mg/dL]	Activity (Rattus norvegicus [8]) [ng/mL]	Activity (Rattus norvegicus [9]) [mg/dL]	Activity (Rattus norvegicus [10]) [mg/dL]	Activity (Rattus norvegicus [11]) [mg/dL]	Activity (Rattus norvegicus [12]) [mg/dL]	Activity (Rattus norvegicus [13]) [mg/dL]	Activity (Rattus norvegicus [14]) [mg/dL]	Activity (Rattus norvegicus [15]) [mg/dL]	Activity (Rattus norvegicus [16]) [mg/dL]	Activity (Rattus norvegicus [17]) [mg/dL]	Activity (Rattus norvegicus [18]) [%]	Activity (Rattus norvegicus [19]) [%]	Activity (Rattus norvegicus [20]) [mg/dL]	other results
CC(C)(CO)CCCCC(=O)CCCCC(C)(C)CO	30	7.8	11	25	118	9.1	112	9.6	755	1114	800	702	53	25	79	28	38	-27	73	1.6	Activity (Rattus norvegicus [21]): 1.6 mg/dL; Activity (Rattus norvegicus [22]): 40%; Activity (Rattus norvegicus [23]): 0.98 mg/dL; Activity (Rattus norvegicus [24]): 1 mg/dL; Activity (Rattus norvegicus [25]): 39 mg/dL; Activity (Rattus norvegicus [26]): 43 mg/dL; Activity (Rattus norvegicus [27]): 485 mg/dL; Activity (Rattus norvegicus [28]): 730 mg/dL; Activity (Rattus norvegicus [29]): 43 mg/dL; Activity (Rattus norvegicus [30]): 110 mg/dL; Activity (Rattus norvegicus [31]): 116 mg/dL; Activity (Rattus norvegicus [32]): 103 mg/dL; Activity (Rattus norvegicus [33]): 9.1 ng/mL; Activity (Rattus norvegicus [34]): 125 mg/dL; Activity (Rattus norvegicus [35]): 114 mg/dL
CC(C)(CCCCC(=O)CCCCC(C)(C)C(=O)O)C(=O)O	48	8.9	9.5	40	108	9.8	113	8.1	996	1333	775	440	39	24	68	37	43	-33	74	1.4	Activity (Rattus norvegicus [21]): 1.5 mg/dL; Activity (Rattus norvegicus [22]): 56%; Activity (Rattus norvegicus [23]): 0.81 mg/dL; Activity (Rattus norvegicus [24]): 1.5 mg/dL; Activity (Rattus norvegicus [25]): 39 mg/dL; Activity (Rattus norvegicus [26]): 36 mg/dL; Activity (Rattus norvegicus [27]): 383 mg/dL; Activity (Rattus norvegicus [28]): 814 mg/dL; Activity (Rattus norvegicus [29]): 34 mg/dL; Activity (Rattus norvegicus [30]): 105 mg/dL; Activity (Rattus norvegicus [31]): 118 mg/dL; Activity (Rattus norvegicus [32]): 103 mg/dL; Activity (Rattus norvegicus [33]): 9.2 ng/mL; Activity (Rattus norvegicus [34]): 134 mg/dL; Activity (Rattus norvegicus [35]): 110 mg/dL
CC(C)(CCCCCC(=O)CCCCCC(C)(C)C(=O)O)C(=O)O	27	9.1	6	20	114	9.1	120	11.9	905	1119	995	78	138	23	141	14	30	-78	51	1.3	Activity (Rattus norvegicus [21]): 1 mg/dL; Activity (Rattus norvegicus [22]): 156%; Activity (Rattus norvegicus [23]): 0.98 mg/dL; Activity (Rattus norvegicus [24]): 0.95 mg/dL; Activity (Rattus norvegicus [25]): 66 mg/dL; Activity (Rattus norvegicus [26]): 75 mg/dL; Activity (Rattus norvegicus [27]): 69 mg/dL; Activity (Rattus norvegicus [28]): 865 mg/dL; Activity (Rattus norvegicus [29]): 62 mg/dL; Activity (Rattus norvegicus [30]): 122 mg/dL; Activity (Rattus norvegicus [31]): 120 mg/dL; Activity (Rattus norvegicus [32]): 124 mg/dL; Activity (Rattus norvegicus [33]): 6.4 ng/mL; Activity (Rattus norvegicus [34]): 129 mg/dL; Activity (Rattus norvegicus [35]): 117 mg/dL
